RORa inhibitor = RORA (human) inhibition | inhibition, % at 10 µM | CHO-K1 Gal4-RORA LBD luciferase reporter, luminescence | hit rate 0.43% among 65,000;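 active means inhibition above the mean of all tested compounds plus 3 SD, cut at about 52% in these data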;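 further: 0% = RORA-transfected cells with DMSO and 100% = mock-transfected cells lacking RORA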
Target sequence (P35398 whole entry, looked up, the tested form may be a part): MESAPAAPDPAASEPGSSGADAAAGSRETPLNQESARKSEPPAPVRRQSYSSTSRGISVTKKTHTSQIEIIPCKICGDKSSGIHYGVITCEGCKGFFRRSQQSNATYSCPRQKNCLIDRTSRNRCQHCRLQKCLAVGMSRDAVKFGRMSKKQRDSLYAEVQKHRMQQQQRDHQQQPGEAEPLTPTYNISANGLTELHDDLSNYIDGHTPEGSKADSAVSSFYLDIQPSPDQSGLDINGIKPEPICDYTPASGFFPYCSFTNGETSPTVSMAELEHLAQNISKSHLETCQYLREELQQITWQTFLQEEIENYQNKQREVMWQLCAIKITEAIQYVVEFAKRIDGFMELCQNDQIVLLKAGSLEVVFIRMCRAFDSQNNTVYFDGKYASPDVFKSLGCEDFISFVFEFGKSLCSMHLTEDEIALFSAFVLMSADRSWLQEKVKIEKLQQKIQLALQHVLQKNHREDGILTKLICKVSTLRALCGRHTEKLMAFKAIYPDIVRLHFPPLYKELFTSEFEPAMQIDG
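System: transiently transfected CHO-K1 cells, Gal4-DBD/human RORA-LBD fusion plus 5xGal4-luciferase reporter. Doses: one dose of 10 µM final. Timing: 20 h compound treatment, 37 °C. Measured by: luminescence. Evaluation: % inhibition of basal luciferase versus +RORA/-RORA DMSO controls. Benchmarks: mock-transfected cells as 100%, +RORA DMSO cells as 0%. Replicates: single test per compound.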
* hit, by the source's call. The full list was thinned out, with hits kept by preference.

SMILES	RORa inhibitor
O=C(CSCc1cccc(F)c1)N1CCN(c2ccccc2)CC1	-53
O=C(CSc1nnnn1-c1ccccc1)Nc1nsc(-c2ccc(Cl)cc2)n1	71*
CC(=O)c1ccc(N2CCN(c3ccc(C(F)(F)F)cn3)CC2)cc1	54*
O=C(Nc1nc2ccccc2[nH]1)c1ccccc1F	86*
O=P(O)(O)c1ccccc1OCc1ccccc1	-8
CCCOc1ccccc1C1CC(=O)Nc2cc3c(cc21)OCCO3 (stereo not drawn)	60*
CCCn1c(C)cc(C(=O)CN2C(=O)c3ccccc3C2=O)c1C	-55
CCc1nn2cc(-c3ccccc3)nc2s1	66*
CCCc1cc(=O)[nH]c(SCC(=O)Nc2ccc(OC(F)F)cc2)n1	18
COc1cccc(-c2cc(C(=O)N3C(C)CCCC3C)no2)c1 (stereo not drawn)	-67
COc1cccc(NC(=O)Cn2c(SCC(=O)N3CCOCC3)nc3ccccc32)c1	-17
CCOC(=O)N1CCN(C(=O)c2cc(-c3ccc(OCC)cc3)nc3ccccc23)CC1	-136
CC1=CC(C)=Nc2ccc(C)cc2N1	-58
CC(Oc1cc(C(F)(F)F)cc(C(F)(F)F)c1)C(=O)NC(N)=O (stereo not drawn)	8
COc1cccc(CN(C(=O)c2cc3ccccc3oc2=O)C2CC2)c1	-52
COc1ccc2nc(NC(=O)c3cccc(OCc4c(C)noc4C)c3)sc2c1	-86
CCOC(=O)C(C(=O)OCC)C(CC(=O)C1CC1)c1ccccc1 (stereo not drawn)	7
CC(C)CCn1nnnc1C(c1ccc(N(C)C)cc1)N1CCN(C(=O)c2ccco2)CC1 (stereo not drawn)	22
CCCn1nnc(NC(=O)c2cc3ccccc3o2)n1	-49
Fc1ccc(-c2nnc(CN3CCN(c4ncc(C(F)(F)F)cc4Cl)CC3)o2)cc1	-7
O=S(=O)(NC1CC2CCC1C2)c1ccc(Br)s1 (stereo not drawn)	13
COc1ccc(OC)c(-c2cc(C(=O)NCc3ccco3)no2)c1	8
Cc1nc2ncnn2c(C)c1CCC(=O)Nc1ccc(S(=O)(=O)N2CCCCCC2)cc1	-10
COc1ccc(Nc2nccc3c2nnn3C)cc1	-53
CC1Cc2ccccc2N1C(=O)CSc1nnc(-c2ccc(S(=O)(=O)N3CCCC3)cc2)o1 (stereo not drawn)	0
SMILES	RORa inhibitor
CC(NC(=O)Nc1nnc(C(F)(F)F)s1)(C(F)(F)F)C(F)(F)F	94*
O=C(OCc1c(F)cccc1Cl)c1cnccn1	1
CC(=O)OC1=C(C#N)Cn2ccc3cccc1c32	-4
O=C(Nc1ccc(N2CCOCC2)c(Cl)c1)C1CCCCC1	-49
O=S(=O)(Cc1ccccc1)N1CCc2ccccc21	6
CCOc1ccccc1N(CC(=O)Nc1ccc(C)cc1)S(C)(=O)=O	-6
CC1CCCC(C)N1C(=O)c1cc(-c2cccs2)on1 (stereo not drawn)	-61
O=C(c1ccccc1)c1ccc(N2CCOCC2)c(F)c1	-74
CN(C)c1ccc(NC(=S)c2ccccn2)cc1	84*
COCCn1c(C)cc(C(=O)COC(=O)c2n[nH]c3ccccc23)c1C	58*
O=C(Nc1cccc(Br)c1)c1cc2ccccc2o1	-71
COc1ccc(Cl)cc1NC(=O)c1cnc2n(c1=O)CCS2	-8
O=c1oc2c3c4c(cc2cc1-c1nc2ccccc2[nH]1)CCCN4CCC3	-52
CCOc1ccc(-c2nc(-c3ccccc3)no2)cc1OCC	-49
COC(=O)c1ccc(S(=O)(=O)N(Cc2cc3cc4c(cc3[nH]c2=O)OCO4)C2CCCCC2)cc1	4
CCc1ccc(-c2nnn(CCC(=O)OC)n2)cc1	53*
COc1cccc(Cn2c(NCc3ccco3)nc3c2c(=O)n(C)c(=O)n3C)c1	62*
Cc1cc(Br)c(S(=O)(=O)n2nnc3ccccc32)cc1C	6
O=C(c1ccc2c(c1)OCO2)N1CCc2ccccc2C1	-66
CCc1ccc(NC(=O)CSc2nnc(Cc3cccn3C)n2-c2ccc(F)cc2)cc1	7
Cc1ccccc1NC(=O)c1cnc2ccccn2c1=O	54*
COc1ccc(CCNC(=O)C2CCCN(S(=O)(=O)c3cccc4nonc34)C2)cc1OC (stereo not drawn)	3
C=CCn1c(C)cc(C(=O)COc2nncc3ccccc23)c1C	-80
CCOC(=O)CS(=O)(=O)c1nc(-c2ccccc2)cc(C(F)(F)F)n1	60*
COC(=O)C1=C(CN2CCCc3ccccc32)NC(=O)NC1c1ccc(F)cc1 (stereo not drawn)	78*
SMILES	RORa inhibitor
OCCNc1nc(OCC(F)(F)F)nc(N2CCN(C34CC5CC(CC(C5)C3)C4)CC2)n1	21
CCCCN(CCCC)S(=O)(=O)c1ccc(C(=O)Nc2nnc(CSC)o2)cc1	61*
COc1ccc(OC(C)C(=O)N2CCc3ccccc3C2)cc1 (stereo not drawn)	15
O=C(CSc1nnc(COc2cccc3cccnc23)o1)N1CCc2ccccc21	59*
CC1CCN(c2nc3c(c(=O)n(C)c(=O)n3C)n2Cc2ccccc2)CC1	-14
COc1cccc(NC(=O)CNC(C)CCC(C)C)c1 (stereo not drawn)	14
Cc1noc(/C=C/N(C)C)c1S(=O)(=O)N1CCc2ccccc21	3
Nc1nc(N)c2sc3nc4c(cc3c2n1)CCC4	-56
O=C(CN(Cc1ccco1)C(=O)CNS(=O)(=O)c1ccc(Cl)cc1)NCc1ccc(F)cc1	8
COc1ccc(C2(O)CCN(Cc3nnnn3Cc3ccc(F)cc3)CC2)cc1	5
Cc1cccc(C)c1NC(=O)c1cc(S(=O)(=O)N2CCOCC2)ccc1F	-3
NC(=O)NC1CCCc2c1[nH]c1ccc(Cl)cc21 (stereo not drawn)	10
COc1ccc(C2=Nn3c(nnc3-c3ccccc3OC)SC2)cc1OC	55*
CC(=O)c1cc2c(cc1NC(=O)CN1CCN(c3cccc(C(F)(F)F)c3)CC1)OCO2	12
COc1ccc(-n2c(SCC#N)nnc2-c2ccc(NS(=O)(=O)c3ccc(C)cc3)cc2)cc1	-7
CC(=O)N1CCCc2cc(S(=O)(=O)NCc3ccc(C)cc3)ccc21	3
CC(=O)c1ccc(NC(=O)CSc2nnc(Cn3c(=O)sc4ccccc43)n2C)cc1	-5
CC(OC(=O)c1ccco1)C(=O)NCc1cccs1 (stereo not drawn)	10
CC1CCc2ccccc2N1C(=O)c1cccs1 (stereo not drawn)	2
CCC(C)[C@H](N)c1nnc(SCc2cccc(F)c2)o1 (stereo partly drawn)	-12
O=C(NCCCn1ccnc1)c1cc(-c2cccs2)on1	-92
CC(=O)OC(C(=O)Nc1ccccc1)C(C)S(=O)(=O)c1ccccc1 (stereo not drawn)	20
CN(C)S(=O)(=O)c1ccc(NC(=O)c2ccccn2)cc1	-57
COc1cccc(C2=N/C(=C\N(C)C)C(=O)O2)c1	-71
COc1cc(CN/C(C)=C(\C#N)C(N)=O)cc(OC)c1OC	-15
SMILES	RORa inhibitor
CCCn1c(-c2ccc(OC)cc2)nc2nc3ccccc3nc21	-4
c1ccc(CCCc2nc(-c3ccccn3)no2)cc1	-50
CC(=O)Nc1ccc(S(=O)(=O)N2CCN(C(=O)N3CCCCCC3)CC2)cc1	3
Cc1cc(C)cc(-n2cc3c(=O)n(C)c(=O)n(C)c3c2)c1	-16
O=C(Cn1cnc2ccccc21)OCC(=O)N1CCc2ccccc2C1	10
CC1=C(C(=O)OC(C)(C)C)C(c2ccco2)C(C#N)=C(N)O1 (stereo not drawn)	-2
CC(C)Cn1c(N)c(C(=O)CSc2ccc3c(c2)OCCO3)c(=O)n(C)c1=O	78*
COc1ccc(CC(=O)Nc2cccc(-c3nnc(-c4cccc(C)c4)o3)c2)cc1OC	87*
CCC12CN(C(=O)c3ccc(OC)cc3)CC(CC)(CN(C(=O)c3ccc(OC)cc3)C1)C2=O	1
CCOC(=O)c1cnn2c(C)cc(-c3ccccc3)nc12	-43
CCc1ccc(N(CC(=O)NC2CCCCC2)S(=O)(=O)c2c(C)noc2C)cc1	-5
